The results in this text go back to PubChem BioAssay.

A number with no mark means an inactive call. Inconclusive results are not listed. Activity calls are given as the source filed them.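 How the source made its calls, unless noted: active means inhibition over a set limit, the all-compound mean plus 3 SD, in both replicate runs; inconclusive means over that limit in just one replicate run; inactive means at or under that limit in both runs.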

The nature of assay [1]: OD615 S. cerevisiae growth inhibition, permissive medium, pilot counter-assay, permissive growth control for S. cerevisiae lifespan shortening project (AID 705;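 active means growth inhibition above 25% in both replicates, a cutoff set 3 SD above the mean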). As to conditions: OD615, 24 h, at 10 µM, active compounds read high. The essentials:
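System – S. cerevisiae with engineered DeaD lifespan system · Buffer or medium – SC raffinose/galactose permissive medium · Schedule – cells pre-grown 4 h, then 24 h compound exposure, 30 °C humidified · Technique – culture turbidity as optical density at 615 nm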

A short description of assay [2]: Restrictive medium S. cerevisiae growth inhibition, OD615, pilot screen of yeast lifespan reduction project, restrictive growth control (AID 706;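 active means growth inhibition above a set limit, 3 SD over mean compound inhibition, in both replicates, cut at about 43% in these data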;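 further: modified DeaD lifespan yeast strain shifted to restrictive glucose medium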). As to conditions: OD615, 48 h, at 10 µM, active compounds read high. The essentials:
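Material: engineered S. cerevisiae DeaD strain / Medium: glucose-based CSMM-D restrictive medium / Compound: single dose of 10 µM compound final, 0.25% DMSO / Timing: 4 h pre-incubation, 48 h exposure at 30 °C / Technique: OD615 absorbance reading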

A short description of assay [3]: viability gain of MRP-1-high H69AR cells under doxorubicin, pilot screen, MRP-1 activator project, CellTiter-Glo, duplicate (AID 807;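 active means viability increase at or above a cutoff of the median across tested compounds plus 3 SD, cut at about 8.5% in these data, passing the limit was not always enough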;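 further: compound pretreatment 18-22 h then 72 h combined with doxorubicin; 0% = doxorubicin alone and 100% = vehicle without doxorubicin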). Particulars: H69AR viability with doxorubicin, CellTiter-Glo luminescence; at 10 µM; active compounds read high.
Assay [4] is described as follows: growth suppression of beta-catenin knockout HCT116, pilot screen, human colon tumor cells (AID 823;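 active means cell viability at or below a set limit in both duplicate runs, the limit being the all-compound median minus 4 SD, cut at about 23% in these data, passing the limit was not always enough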;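 further: 0% = wells killed by 20 µM Hyamine and 100% = untreated DMSO cell wells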). Particulars: CellTiter-Glo, 60 h, at 10 µM, active compounds read low.
Assay [5] in a line: growth suppression of PTEN-deleted HCT116, pilot screen, cell-based, HCT116 clonal line, CellTiter-Glo (AID 824;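 active means viability at or below 27.92% in each of two runs, the all-compound median minus 4 SD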;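 further: 0% = 20 µM Hyamine control and 100% = vehicle cell control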). As to conditions: 60 h, at 10 µM, active compounds read low.
Assay [6] in a line: inhibitors of the yeast RAM network, pilot screen, dse1pr::URA3 reporter, 5-FOA selection (AID 869).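 Further: 0% = DMSO wells with no growth and 100% = 10 µM 1-NA-PP1 with full growth; RAM network block rescues cells from 5-FOA so hits raise OD615 growth.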 Particulars: S. cerevisiae dse1pr::URA3 5-FOA growth, OD615, 2 d; at 10 µM; active compounds read high; strain carries analog-sensitive mutant Cbk1 kinase.
Assay [7] in a line: RAM signaling pathway blockade in yeast – S. cerevisiae, Pdr1DBD-CYC8 efflux-inhibited sensitized strain, primary screen (AID 1298;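 active means RAM network inhibition above 8.4% in each of two replicates, 3 SD over the compound average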;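 further: 0% = DMSO untreated cells without growth and 100% = 10 µM 1-NA-PP1 full growth; higher means more yeast growth rescued from 5-FOA killing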). As to conditions: S. cerevisiae cbk1-as DSE1-URA3 strain, 5-FOA growth OD615, 2 d; at 50 µM; active compounds read high.

For the molecule `CCOC(=O)C1C(=O)Oc2ccc3ccccc3c2C1C1CCOC1=O` (stereo unspecified), the growth inhibition in assay [1] was -5.13%; in assay [2] it was -1.85%. The viability increase in assay [3] is -2.53%. For the same molecule, the viability in assay [4] was 99.5%; in assay [5], 97.6%. The inhibition in assay [6] is 0.105%. Besides, the RAM network inhibition in assay [7] was -1.08%.

In the case of `O=C(COc1ccccc1)Nc1nnc(-c2ccc(Cl)s2)o1`, the growth inhibition is -2.75% in assay [1] and 8.75% in assay [2]. In assay [3], the viability increase was -1.36%. Also, the viability is 109% in assay [4] and 100% in assay [5]. For the same molecule, in assay [6], the inhibition was 2.67%. Besides, the RAM network inhibition in assay [7] is 1.52%.

On to `O=C(CSCc1ccc(Cl)cc1)c1ccco1`, for which the growth inhibition in assay [1] was -9.9%; in assay [2] it was 0.15%. Further, in assay [3], the viability increase was 0.59%. The viability in assay [4] is 96.5%; in assay [5], 89.8%. The inhibition in assay [6] was 0.695%. Moreover, the RAM network inhibition in assay [7] is 2.59%.

Turning to `COc1cccc(N(CC(=O)Nc2cccc(F)c2)S(C)(=O)=O)c1`, the growth inhibition in assay [1] was -5.09%; in assay [2], -12.3%. For the same molecule, in assay [3], the viability increase is -1.38%. Moreover, the viability is 91.1% in assay [4] and 97.5% in assay [5]. In addition, the inhibition in assay [6] was 0.965%. Besides, the RAM network inhibition in assay [7] was 3.51%.

Take `COc1ccc(OCCC(=O)OCC(=O)NCc2ccco2)cc1`: the growth inhibition in assay [1] is -11%; in assay [2] it was 1.25%. Also, in assay [3], the viability increase is -1.75%. Further, the viability in assay [4] and in assay [5] was 92.2% throughout. Besides, in assay [6], the inhibition was 1.01%. Also, the RAM network inhibition in assay [7] was 4.11%.

As to `O=C(NCc1ccco1)c1nnc(Cc2ccc(F)cc2)o1`, the growth inhibition in assay [1] is -18.4%; in assay [2] it was -12.9%. The viability increase in assay [3] is -0.65%. Besides, the results for the viability in assay [4] and in assay [5] were 105% and 89.5%, respectively. In addition, the inhibition in assay [6] was 1.21%. Besides, the RAM network inhibition in assay [7] is 4.79%.

`O=C(O)c1cc2nc(C3CC3)cc(C(F)(F)F)n2n1`: the growth inhibition in assay [1] is -2.34%; in assay [2], -2.47%. In addition, in assay [3], the viability increase is 0.62%. The figures for the viability in assay [4] and in assay [5] were 102% and 90.1%, respectively. Moreover, the inhibition in assay [6] was 1.67%. In addition, the RAM network inhibition in assay [7] was -2.13%.

`FC(F)C(F)(F)C1=CC(c2ccccc2)=NCCN1`: the growth inhibition in assay [1] is -9.88%; in assay [2], -17.6%. Further, in assay [3], the viability increase was -1.16%. The viability is 96.7% in assay [4] and 85.5% in assay [5]. Also, the inhibition in assay [6] was 1.59%. Besides, the RAM network inhibition in assay [7] was 2.09%.

Consider `CCOc1ccccc1Nc1nnc(C)c(=O)[nH]1`, for which the values for the growth inhibition in assay [1] and in assay [2] were -5.5% and 5.76%, respectively. Besides, in assay [3], the viability increase was -0.35%. In addition, the figures for the viability in assay [4] and in assay [5] were 105% and 99.3%, respectively. Besides, the inhibition in assay [6] is 0.56%. Further, in assay [7], the RAM network inhibition was 3.65%.

Turning to `CCCn1c(=S)[nH]c2cc(C(=O)NCC3CCCO3)ccc2c1=O` (stereo unspecified), the growth inhibition in assay [1] is -1.52%; in assay [2], 7.49%. Further, in assay [3], the viability increase is 0.21%. Besides, the viability in assay [4] was 104%; in assay [5] it was 86.5%. For the same molecule, the inhibition in assay [6] was 1.96%. In addition, the RAM network inhibition in assay [7] is 2.81%.

As for `c1nc(N2CCNCC2)c2sc3nc(N4CCOCC4)c4c(c3c2n1)CCC4`, the growth inhibition in assay [1] is -0.055%; in assay [2], 6.55%. Moreover, the viability increase in assay [3] is -6.75%. Further, the viability in assay [4] is 2.54% (active); in assay [5], 1.69% (active). Also, the inhibition in assay [6] was 2.3%. The RAM network inhibition in assay [7] is 7.31%.

In the case of `CCOC(=O)CSc1nc(C)cc(Oc2ccc(=O)n(C)n2)n1`, the values for the growth inhibition in assay [1] and in assay [2] were -17.4% and -8.09%, respectively. Also, the viability increase in assay [3] is 0.54%. In addition, the viability in assay [4] is 102%; in assay [5], 97.5%. Moreover, the inhibition in assay [6] is 1.12%. For the same molecule, the RAM network inhibition in assay [7] is 0.42%.

Turning to `COc1ccc(S(=O)(=O)N2Cc3ccccc3CC2C(=O)O)cc1OC` (stereo unspecified), the figures for the growth inhibition in assay [1] and in assay [2] were 6.5% and 3.09%, respectively. The viability increase in assay [3] is 0.39%. Moreover, the viability in assay [4] was 104%; in assay [5] it was 96.1%. For the same molecule, in assay [6], the inhibition is 1.33%. Besides, the RAM network inhibition in assay [7] was 5.1%.

Regarding `N#Cc1c2n(c3c(=O)n(Cc4ccc(Cl)cc4)cnc13)CCCC2`, the figures for the growth inhibition in assay [1] and in assay [2] were -12.5% and -5.03%, respectively. The viability increase in assay [3] was 1.08%. Moreover, the viability in assay [4] is 93.8%; in assay [5] it was 87%. For the same molecule, the inhibition in assay [6] was 0.755%. The RAM network inhibition in assay [7] is 4.22%.

On to `Cc1c(NC(=O)C2CCN(S(=O)(=O)c3ccccc3)CC2)c(=O)n(-c2ccccc2)n1C`, for which the values for the growth inhibition in assay [1] and in assay [2] were -3.65% and -4.28%, respectively. Further, in assay [3], the viability increase is -2.25%. Moreover, the viability is 96.5% in assay [4] and 88.8% in assay [5]. Moreover, the inhibition in assay [6] is 1.45%. In addition, the RAM network inhibition in assay [7] was 6.15%.

For the molecule `CCC(=O)Nc1nc2c(OC)ccc(C)c2s1`, the growth inhibition was -17.7% in assay [1] and -14.1% in assay [2]. The viability increase in assay [3] was -5.96%. Moreover, the viability in assay [4] was 96.4%; in assay [5], 92.2%. For the same molecule, the inhibition in assay [6] is 0.225%. Moreover, in assay [7], the RAM network inhibition was 1.37%.

On to `O=C(Cn1ncc2ccccc21)N1CCc2ccccc21`, for which the growth inhibition is -9.24% in assay [1] and -14.6% in assay [2]. The viability increase in assay [3] was -3%. Besides, the viability in assay [4] is 72.2%; in assay [5], 84.2%. Moreover, in assay [6], the inhibition was 1.26%. In addition, the RAM network inhibition in assay [7] is 3.51%.

For the molecule `CCc1ccc(N2C(=O)c3sc4nnc(C)c(=O)n4c3C2=O)cc1`, the growth inhibition in assay [1] was -19.9%; in assay [2], -7.66%. In assay [3], the viability increase was -1%. For the same molecule, the viability was 87.9% in assay [4] and 76.9% in assay [5]. The inhibition in assay [6] is 1.4%. The RAM network inhibition in assay [7] was 0.21%.
